The term IC50 denotes the midpoint of a concentration-inhibition curve. A higher IC50 goes with lower potency.

The text below walks through data of ChEMBL document CHEMBL4130514, “Sporothriolide-Related Compounds from the Fungus Hypoxylon monticulosum CLL-205 Isolated from a Sphaerocladina Sponge from the Tahiti Coast” (J Nat Prod, 2017).

Active and inactive are the calls of the source. The calls are words filed in the database; no cut-off is given here.

One assay has as its system HCT-116. In words: Antiproliferative activity against human HCT116 cells after 72 hrs by MTT assay. Particulars: for IC50: HCT-116, 72 h. Format: functional, cell-based. In short, it runs like this: (§1)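 Tetrazolium colorimetric proliferation assay in HCT-116 (colon carcinoma), PC-3 (prostate) and MCF-7 (breast) cells grown in DMEM with 10% fetal calf serum plus penicillin, streptomycin and fungizone. After 24 h growth, cells were treated with compounds from 100 μM to 10 nM, given in DMSO at 1% to 3% final. MTS was added at 72 h and absorbance was read at 490 nm against untreated cells. IC50 was determined from separate duplicate experiments.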
For orientation: Tetrazolium assays rely on reduction of a dye to a coloured formazan, in cell work by metabolically active cells.

The next assay has as its system Bacillus subtilis. In words: Antibacterial activity against Bacillus subtilis. Format: functional, organism-based.
For a further assay, the system named is Micrococcus luteus. In words: Antibacterial activity against Micrococcus luteus. Format: functional, organism-based.
Another assay relates to MCF7. In words: Antiproliferative activity against human MCF7 cells after 72 hrs by MTT assay. Format: functional, cell-based. In short, it runs like this:
as §1

The next assay relates to Escherichia coli. In words: Antibacterial activity against Escherichia coli. It counts as functional, organism-based.
The nature of assay [1]: Inhibition of hyaluronidase (unknown origin). Details: species or system Homo sapiens.
Another assay relates to PC-3. In words: Antiproliferative activity against human PC3 cells after 72 hrs by MTT assay. Format: functional, cell-based. In short, it runs like this: as §1

With `CCCCCC[C@H]1OC(=O)[C@@H]2[C@H]1OC(=O)[C@]21CCC=C[C@H]1/C=C/[C@@H]1O[C@H](C)C[C@@H]1O`, the outcome in the assay on HCT-116, in the assay on Bacillus subtilis, in the assay with Micrococcus luteus, in the assay with MCF7, with Escherichia coli and in the assay on PC-3 was inactive. In assay [1], it took 300 µM to reach half-maximal inhibition (IC50).

In the case of `CC1(C)[C@@H](O[C@H]2O[C@H](C(=O)O)[C@@H](O)[C@H](O)[C@H]2O[C@@H]2O[C@H](C(=O)O)[C@@H](O)[C@H](O)[C@H]2O)CC[C@]2(C)[C@H]3C(=O)C=C4[C@@H]5C[C@@](C)(C(=O)O)CC[C@]5(C)CC[C@@]4(C)[C@]3(C)CC[C@@H]12` [GLYCYRRHIZIN], the IC50 in assay [1] stood at 320 µM.

Take `C=C1C(=O)O[C@@H]2[C@H]1C(=O)O[C@@H]2CCCCCC`: the IC50 in the assay on HCT-116 was 7.1 µM; with MCF7 (MCF7, 72 h) it was 4 µM; with PC-3 (PC-3, 72 h), 6.4 µM. Moreover, the outcome with Bacillus subtilis, with Micrococcus luteus and in the assay with Escherichia coli was inactive.

For the molecule `C=C(C(=O)O)[C@H]1C[C@@H](CCCCCC)OC1=O`, inhibition with HCT-116 was half-maximal at 18 µM (IC50). Also, the result in the assay on Bacillus subtilis, in the assay with Micrococcus luteus and in the assay on Escherichia coli was inactive.
